≈ marks a conversion by molar mass, not a printed value.
Key:
[1] = target: T1, Cytochrome P450 11B2, mitochondrial (Homo sapiens, UniProt P19099); assay: Inhibition of CYP11B2 in human […] cells assessed as decrease in […] aldosterone secretion after 24 hrs by RIA; type: cell-based
T1 sequence (P19099 whole entry): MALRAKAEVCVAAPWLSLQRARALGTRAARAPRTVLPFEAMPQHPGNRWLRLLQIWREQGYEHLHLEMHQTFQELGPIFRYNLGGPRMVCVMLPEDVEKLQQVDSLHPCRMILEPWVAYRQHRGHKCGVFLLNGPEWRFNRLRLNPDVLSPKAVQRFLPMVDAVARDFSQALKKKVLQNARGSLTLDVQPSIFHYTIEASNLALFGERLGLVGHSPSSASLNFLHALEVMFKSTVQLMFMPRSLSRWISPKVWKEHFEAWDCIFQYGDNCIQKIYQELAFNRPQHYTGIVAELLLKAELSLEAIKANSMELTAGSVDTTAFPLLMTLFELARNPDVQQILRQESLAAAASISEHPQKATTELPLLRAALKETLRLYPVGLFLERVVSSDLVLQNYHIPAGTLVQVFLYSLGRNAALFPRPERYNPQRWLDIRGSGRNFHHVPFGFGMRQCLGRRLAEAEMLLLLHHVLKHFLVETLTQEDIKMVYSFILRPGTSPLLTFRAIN

[2] = target: T1, Cytochrome P450 11B2, mitochondrial; assay: Inhibition of human recombinant CYP11B2 using 11-deoxycorticosterone as substrate after 2 hrs by scintillation proximity assay
Homo sapiens = organism: Homo sapiens; assay: Selectivity ratio of IC50 for human recombinant CYP11B1 to IC50 for human recombinant CYP11B2
CYP19 (aromatase) = target: T2, CYP19 (aromatase) (Homo sapiens, UniProt P11511); assay: Inhibition of human CYP19 at 10 uM preincubated for 10 mins with NADPH followed by protein addition measured after 90 mins by fluorometric analysis
T2 sequence (P11511 whole entry): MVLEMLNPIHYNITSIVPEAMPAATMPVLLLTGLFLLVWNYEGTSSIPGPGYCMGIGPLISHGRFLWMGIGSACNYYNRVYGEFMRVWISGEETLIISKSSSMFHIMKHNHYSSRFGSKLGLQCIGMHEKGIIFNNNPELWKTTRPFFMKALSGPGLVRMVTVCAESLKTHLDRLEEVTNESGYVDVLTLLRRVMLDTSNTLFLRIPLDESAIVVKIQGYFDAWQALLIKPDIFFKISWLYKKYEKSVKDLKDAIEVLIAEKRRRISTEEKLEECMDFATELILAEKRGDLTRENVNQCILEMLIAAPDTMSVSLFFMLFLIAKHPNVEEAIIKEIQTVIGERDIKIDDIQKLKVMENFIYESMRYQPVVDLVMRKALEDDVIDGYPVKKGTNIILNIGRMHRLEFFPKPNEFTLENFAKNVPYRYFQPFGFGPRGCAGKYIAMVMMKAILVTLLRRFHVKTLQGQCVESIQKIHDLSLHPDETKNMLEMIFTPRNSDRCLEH

[3] = Half life in rat liver microsomes after 30 mins by LC/MS/MS analysis; type: ADME
[4] = Half life in human liver microsomes after 30 mins by LC/MS/MS analysis; type: ADME
[5] = Equilibrium solubility of the compound in buffer at pH 6.8; type: physicochemical
Procedure, shortened: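 Equilibrium solubility measured in buffer at pH 6.8.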

[6] = Clearance in continuous angiotensin-2 infusion Sprague-Dawley rat model at 3 mg/kg, po and 1 mg/kg, iv; type: ADME, organism-based; conditions: in vivo
[7] = Oral bioavailability in continuous angiotensin 2 infusion Sprague-Dawley rat model at 3 mg/kg; type: ADME, organism-based; conditions: in vivo
Procedure, shortened: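 Male Sprague Dawley rats, 200–300 g. IV: 0.3 mg/1 mL/kg (free base) slow injection via jugular vein, n=2. Oral gavage at 1 mg/5 mL/kg or 3 mg/5 mL/kg in solution, n=3. Jugular catheter blood at 5 min (iv only), 0.25–8 h into EDTA; plasma after protein precipitation with acetonitrile containing internal standard, HPLC-MS; noncompartmental parameters.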

[8] = Half life in continuous angiotensin 2 infusion Sprague-Dawley rat model at 3 mg/kg, po and 1 mg/kg, iv; type: ADME, organism-based; conditions: in vivo
[9] = Inhibition of CYP11B2 in cynomolgus monkey adrenal homogenates assessed as inhibition of aldosterone secretion; type: tissue-based, Macaca fascicularis
Procedure, shortened: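 Cynomolgus monkey adrenal homogenates, with 11-DOC as substrate; aldosterone secretion inhibition determined as IC50.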

Macaca fascicularis = organism: Macaca fascicularis; assay: Selectivity ratio of IC50 for cynomolgus monkey CYP11B1 to IC50 for cynomolgus monkey CYP11B2
Procedure, shortened: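 Adrenal homogenates from cynomolgus monkey (Macaca fascicularis) served as the enzyme source, with 11-DOC as substrate. CYP11B2 activity was read as aldosterone production and CYP11B1 activity as cortisol production. The value is the CYP11B1 IC50 divided by the CYP11B2 IC50.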

[10] = AUC (0 to 24 hrs) in Sprague-Dawley rat at 1 mg/kg, po; conditions: in vivo
[11] = target: T3, Cytochrome P450 11B2, mitochondrial (Rattus norvegicus, UniProt P30099); assay: Inhibition of recombinant rat CYP11B2 using 11-deoxycorticosterone as substrate after 2 hrs by scintillation proximity assay
T3 sequence (P30099 whole entry): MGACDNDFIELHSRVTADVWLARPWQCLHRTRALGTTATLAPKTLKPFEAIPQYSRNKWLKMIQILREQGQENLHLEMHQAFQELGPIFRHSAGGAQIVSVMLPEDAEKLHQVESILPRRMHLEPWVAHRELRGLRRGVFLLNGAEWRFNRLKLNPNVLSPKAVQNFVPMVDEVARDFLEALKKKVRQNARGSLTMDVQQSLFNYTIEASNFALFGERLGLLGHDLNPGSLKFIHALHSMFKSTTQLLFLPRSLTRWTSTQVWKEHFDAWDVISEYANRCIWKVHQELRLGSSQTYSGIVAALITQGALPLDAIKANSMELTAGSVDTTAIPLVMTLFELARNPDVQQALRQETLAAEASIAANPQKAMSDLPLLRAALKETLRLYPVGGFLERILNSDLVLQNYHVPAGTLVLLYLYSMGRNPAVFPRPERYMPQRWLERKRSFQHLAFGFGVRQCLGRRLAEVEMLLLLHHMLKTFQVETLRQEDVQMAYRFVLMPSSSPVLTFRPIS

[12] = target: T4, Amine oxidase [flavin-containing] A (Homo sapiens, UniProt P21397); assay: Inhibition of MAO-A (unknown origin)
T4 sequence (P21397 whole entry): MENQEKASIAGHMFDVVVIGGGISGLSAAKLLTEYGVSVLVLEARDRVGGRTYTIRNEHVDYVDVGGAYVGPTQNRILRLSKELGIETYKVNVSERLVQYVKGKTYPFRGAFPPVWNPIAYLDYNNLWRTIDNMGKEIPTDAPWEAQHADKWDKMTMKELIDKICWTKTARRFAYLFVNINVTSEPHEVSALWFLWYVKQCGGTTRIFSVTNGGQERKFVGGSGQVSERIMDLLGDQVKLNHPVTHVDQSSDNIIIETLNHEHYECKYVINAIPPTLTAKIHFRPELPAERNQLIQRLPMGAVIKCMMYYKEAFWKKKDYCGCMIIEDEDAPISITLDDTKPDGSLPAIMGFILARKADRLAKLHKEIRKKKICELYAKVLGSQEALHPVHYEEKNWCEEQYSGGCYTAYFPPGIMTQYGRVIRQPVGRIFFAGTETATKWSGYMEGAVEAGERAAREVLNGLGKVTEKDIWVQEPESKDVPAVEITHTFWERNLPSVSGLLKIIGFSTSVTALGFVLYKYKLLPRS

Row | Structure (SMILES) | IC50 [1] [nM] | IC50 [2] [nM] | Ratio IC50 (Homo sapiens) | inhibition at 1.5 h, 10 µM (CYP19 (aromatase)) [%] | half-life [3] [min] | half-life [4] [min] | solubility thermodynamic [5] [µM] | clearance [6] [mL/min/kg] | bioavailability [7] [%] | half-life [8] [min] | IC50 [9] [nM] | Ratio IC50 (Macaca fascicularis) | AUC(0-t) at 24 h [10] [µM·h] | IC50 [11] [nM] | inhibition (INH) ([12]; human) | IC50 [12] [nM]
1 | CCS(=O)(=O)NCc1cncc(-c2cc3ccc(Cl)nc3n2C)c1 | 7 | 1.1 | 86 | 11 | 40 | 21 | 450 (≈ 164 µg/mL) | 68 | 100 | 24 | 6 | 99 | 0.75 |  |  | 
2 | Cc1c(-c2cccnc2)n(C)c2ccccc12 | 9 | 1.4 | 38 | 91 | 5 | 12 |  |  |  |  |  |  |  |  |  | 
3 | CCS(=O)(=O)Nc1cncc(-c2c(C#N)c3ccccc3n2C)c1 | 380 |  |  |  |  |  |  |  |  |  |  |  |  |  |  | 
4 | Cc1c(-c2cccnc2)[nH]c2ccccc12 | 21 | 3 | 27 | 94 |  |  |  |  |  |  |  |  |  | 3900 |  | 
5 | CN(C)S(=O)(=O)Oc1cncc(-c2c(C#N)c3ccccc3n2C)c1 | 39 | 2 | 103 | 27 | 1 | 3 |  |  |  |  |  |  |  | 2000 |  | > 10000

More lines, in order of falling IC50 [1], values ahead:

Row | IC50 [1] [nM] | IC50 [2] [nM] | Ratio IC50 (Homo sapiens) | inhibition at 1.5 h, 10 µM (CYP19 (aromatase)) [%] | half-life [3] [min] | half-life [4] [min] | solubility thermodynamic [5] [µM] | clearance [6] [mL/min/kg] | bioavailability [7] [%] | half-life [8] [min] | IC50 [9] [nM] | Ratio IC50 (Macaca fascicularis) | AUC(0-t) at 24 h [10] [µM·h] | IC50 [11] [nM] | inhibition (INH) ([12]; human) | IC50 [12] [nM] | Structure (SMILES)
6 | 169 | 22 | 21 |  |  |  |  |  |  |  |  |  |  |  |  |  | CCS(=O)(=O)NCc1cncc(-c2cc3cnc(Cl)cc3n2C)c1
7 | 90 | 11 | 56 | 58 | 30 | 10 |  |  |  |  | 9 | 396 |  | 10900 |  |  | Cn1c(-c2cccnc2)c(C#N)c2ccccc21
8 | 13 | 11 | 43 | 15 | 176 | > 400 |  |  |  |  |  | 636 |  | 53100 | Not Active |  | CCS(=O)(=O)Nc1cncc(-c2c(C#N)c3ccc(Cl)cc3n2C)c1
9 | 4 | 2.5 | 43 | 47 | 47 | 259 |  |  |  |  |  |  |  | 8000 |  | 210 | Cn1c(-c2cccnc2)c(C#N)c2ccc(Cl)cc21
